Our source for the IC50, IC50 ratio and Activity values is ChEMBL document CHEMBL1145315, “Synthesis and hypoxic-cytotoxic activity of some 3-amino-1,2,4-benzotriazine-1,4-dioxide derivatives” (Bioorg Med Chem Lett, 2006).

By IC50 is commonly meant the concentration that inhibits the measured activity by half. Lower therefore signals higher potency.

Molecules are shown by their SMILES. Active and inactive are the calls of the source. The rule behind the calls is not given here.

The test system of test [1] is MOLT-4. Kind of test: Cytotoxicity against human Molt4 cells after 48 hrs by MTT assay. The format is functional, cell-based. As to conditions: MOLT-4, 48 h. Summed up:
(§1)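 Cells were exposed in hypoxia for 48 h with tirapazamine as the reference drug. Growth was read by MTT assay and IC50 was calculated by the LOGIT method.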
In general terms: Tetrazolium dyes change colour on reduction, which living cells bring about.

The test system of test [2] is HL-60. Kind of test: Cytotoxicity against human HL60 cells after 48 hrs by MTT assay. It is filed as functional, cell-based. To be noted: HL-60, 48 h. Summed up:
as §1

Test [3] relates to PC-3. Kind of test: Cytotoxicity against human PC3 cells after 48 hrs by MTT assay. The format is functional, cell-based. As to conditions: PC-3, 48 h. An outline of the steps:
as §1

The test system of test [4] is K562. Nature of the test: Cytotoxicity against human K562 cells after 48 hrs by MTT assay. It is filed as functional, cell-based. To be noted: K562, 48 h. Summed up: as §1
The test system of test [5] is HepG2. Kind of test: Cytotoxicity against human HepG2 cells after 48 hrs by MTT assay. The format is functional, cell-based. As to conditions: HepG2, 48 h. An outline of the steps:
as §1

The test system of test [6] is MOLT-4. Nature of the test: Ratio of cytotoxicity against human Molt4 cells in normoxia to hypoxia after 48 hrs. It is filed as functional, cell-based. As to conditions: MOLT-4, 48 h.
Test [7] has as its system HL-60. Nature of the test: Ratio of cytotoxicity against human HL60 cells in normoxia to hypoxia after 48 hrs. It is filed as functional, cell-based. As to conditions: HL-60, 48 h.
Test [8] relates to HL-60. Kind of test: Cytotoxicity against human HL60 cells in normoxia after 48 hrs. The format is functional, cell-based. As to conditions: HL-60, 48 h. Summed up:
(§2)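 Cells were exposed for 48 h in either normoxia or hypoxia. IC50 was determined separately under each oxygen condition.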

For test [9], the system named is HL-60. Nature of the test: Cytotoxicity against human HL60 cells in hypoxia after 48 hrs. To be noted: HL-60, 48 h. The format is functional, cell-based. Summed up:
as §2

The test system of test [10] is MOLT-4. Nature of the test: Cytotoxicity against human Molt4 cells in hypoxia after 48 hrs. The format is functional, cell-based. As to conditions: MOLT-4, 48 h. An outline of the steps:
as §2

Test [11] has as its system MOLT-4. Nature of the test: Cytotoxicity against human Molt4 cells in normoxia after 48 hrs. It is filed as functional, cell-based. To be noted: MOLT-4, 48 h. An outline of the steps: as §2
For test [12], the system named is MOLT-4. Nature of the test: Induction of apoptosis in human Molt4 cells after 24 hrs at 2 uM. The format is functional. An outline of the steps: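 Cells were cultured in complete medium under 3% O2 with 2.0 μM compound for 24 h, alongside an untreated control. Lysed nuclei were stained with propidium iodide, and DNA content was analysed by flow cytometry on 20,000 events per test, scoring the apoptotic fraction. The experiment was done three times.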

In test [13] the test system is MOLT-4. Kind of test: Reduction of mitochondrial membrane potential in human Molt4 cells after 12 hrs at 2 uM. It is filed as functional, cell-based. An outline of the steps: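 Cells were treated with 2.0 μM compound for 12 h in hypoxia and then stained with JC-1. Flow cytometry read depolarization as a rise in the green:red fluorescence ratio. Values are means ± SD from three separate experiments, each run in triplicate.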

The test system of test [14] is MOLT-4. Kind of test: Increase in p53 level in human Molt4 cells in hypoxia after 24 hrs at 2 uM. The format is functional, cell-based. Summed up: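 Cells were exposed to 2.0 μM compound for 24 h in hypoxia, and p53 protein was measured by Western blot. The experiment was repeated three times.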

In the case of `CCNc1n[n+]([O-])c2ccccc2[n+]1[O-]`, the IC50 in [1] stood at 3.3 µM; in [2], 9 µM; in test [3] it was 13.3 µM; in [4], 4.5 µM; in test [5], 13.5 µM.

For the molecule `O=[N+]([O-])c1ccc(CNc2n[n+]([O-])c3ccccc3[n+]2[O-])cc1`, the figures for the IC50 ratio in [6] and in test [7] were 6.25 and 4.29, respectively. Besides, the half-maximal inhibitory concentration (IC50) stood at 6 µM in test [8]; 0.8 µM in test [1]; 1.4 µM in test [2]; 7.4 µM in [3]; 1.4 µM in test [9]; 3.1 µM in test [4]. In addition, the IC50 in [5] was 7.7 µM; in test [10] it was 0.8 µM; in [11], 5 µM.

On to `[O-][n+]1nc(Nc2ccccc2)[n+]([O-])c2ccccc21`, for which the IC50 came out at 1.4 µM in test [1]; 2.9 µM in test [2]; 17 µM in [3]; 2.4 µM in test [4]; 15 µM in test [5].

Regarding `Nc1n[n+]([O-])c2ccccc2[n+]1[O-]` [TIRAPAZAMINE], the IC50 ratio came to 3.43 in test [6] and 2.31 in [7]. Besides, the concentration for half-maximal inhibition (IC50) in test [8] is 16.1 µM; in [1], 4.6 µM; in test [2], 7 µM; in [3], 22.3 µM; in [9] it was 7 µM; in [4], 5.2 µM. Besides, the figures for the half-inhibitory concentration (IC50) in test [5], in test [10] and in [11] were 19.1 µM, 4.6 µM and 15.8 µM, respectively. Moreover, in test [12], the Activity is 11%. The result in test [13] and in [14] was Active.

In the case of `[O-][n+]1nc(NCc2ccccc2Cl)[n+]([O-])c2ccccc21`, the IC50 in [1] amounted to 2.3 µM; in test [2], 5.8 µM; in test [3] it was 10.6 µM; in [4], 2.2 µM; in [5], 9.7 µM.

On to `Nc1ccccc1Nc1n[n+]([O-])c2ccccc2[n+]1[O-]`, for which the 50% inhibitory concentration (IC50) in test [1] worked out at 2.3 µM; in [2], 8.3 µM; in test [3], 16.1 µM; in test [4], 10.6 µM; in test [5] it was 17.4 µM.

Regarding `[O-][n+]1nc(NC2CCCCC2)[n+]([O-])c2ccccc21`, the concentration for half-maximal inhibition (IC50) was determined as 1.3 µM in test [1]; 2.5 µM in [2]; 10.5 µM in [3]; 2.6 µM in [4]; 9.5 µM in [5].

Turning to `CCN(CC)c1n[n+]([O-])c2ccccc2[n+]1[O-]`, the half-inhibitory concentration (IC50) in [1] is greater than 17.6 µM; in test [2] it was greater than 49 µM; in test [3], greater than 107 µM; in test [4], greater than 55 µM; in test [5] it was greater than 107 µM.

With `[O-][n+]1nc(NCc2ccccc2)[n+]([O-])c2ccccc21`, the IC50 ratio in test [6] came to 3.68; in test [7], 2.53. In addition, the IC50 in [8] stood at 6.3 µM; in [1], 2.2 µM; in [2], 2.5 µM; in test [3], 10.7 µM; in test [9], 2.5 µM; in test [4], 1.9 µM. The IC50 came out at 8.2 µM in [5], 2.2 µM in [10] and 8.1 µM in test [11]. Moreover, in [12], the Activity is recorded as 33%. In addition, the outcome in [13] and in [14] was Active.

For `[O-][n+]1nc(NCCO)[n+]([O-])c2ccccc21`, the IC50 came to 2.6 µM in [1]; 10.7 µM in test [2]; 22.4 µM in test [3]; 3.7 µM in [4]; 23.2 µM in test [5].

`C=CCNc1n[n+]([O-])c2ccccc2[n+]1[O-]`: the IC50 is 3 µM in test [1]; 25.8 µM in test [2]; greater than 56 µM in test [3]; 11.2 µM in test [4]; greater than 56 µM in test [5].

Take `Cc1ccc(Nc2n[n+]([O-])c3ccccc3[n+]2[O-])cc1`: the IC50 in [1] turned out to be 1.1 µM; in test [2], 1.5 µM; in test [3] it was 10.3 µM; in test [4], 2.5 µM; in [5] it was 10.6 µM.

In the case of `CCCCCCCCNc1n[n+]([O-])c2ccccc2[n+]1[O-]`, the concentration for half-maximal inhibition (IC50) is 4.9 µM in [1]; 7.2 µM in test [2]; 18.2 µM in test [3]; 4.7 µM in test [4]; 17.4 µM in [5].

Consider `[O-][n+]1nc(NC2CC2)[n+]([O-])c2ccccc21`, for which the half-inhibitory concentration (IC50) worked out at 1.9 µM in test [1]; 3.6 µM in test [2]; 15.9 µM in test [3]; 6.6 µM in [4]; 13.3 µM in test [5].

As to `COc1ccc(Nc2n[n+]([O-])c3ccccc3[n+]2[O-])cc1`, the IC50 ratio in test [6] was 8.67; in test [7], 7.56. Besides, the 50% inhibitory concentration (IC50) in test [8] is 6.8 µM; in test [1], 0.6 µM; in [2], 0.9 µM; in test [3], 12 µM; in test [9], 0.9 µM; in test [4] it was 2.9 µM. Moreover, the IC50 in test [5] worked out at 10.1 µM; in test [10], 0.6 µM; in test [11], 5.2 µM. In addition, in test [12], the Activity is 45%. The outcome in test [13] and in test [14] was Active.

Regarding `[O-][n+]1nc(N2CCOCC2)[n+]([O-])c2ccccc21`, the half-maximal inhibitory concentration (IC50) in test [1] was greater than 16.1 µM; in [2], greater than 60 µM; in test [3], greater than 95 µM; in [4] it was greater than 47 µM; in [5], greater than 95 µM.
